According to article PMC10250156 (Molecular Metabolism, 2023):

Experiments:
[1] = Light exposure experiment: zeaxanthin metabolites in eye and liver by HPLC; type: in vivo; conditions: albino Isx^−/−/Bco2^−/− mice, 250 mg/kg zeaxanthin, 4 weeks
Outline: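 Albino mice were fed the 250 mg/kg or control diet for 4 weeks after weaning. Three groups were used: 24 h/day darkness (DC), a 12/12 h light/dark cycle (L/DC), or L/DC plus twice-weekly light stress from week 2 (LS). For light stress, mice were dark-adapted overnight, pupils were dilated with 1% tropicamide, and mice received 85,000 lux white light for 2 min. Whole eye and liver carotenoids were then quantified by HPLC.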

[2] = type: in vivo, mice
Outline: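 Male and female mice were fed vitamin A-free diets for 4 weeks from weaning; the WT cohort received the 250 mg/kg diet. Tissues were weighed and snap-frozen at -80 °C. Carotenoids were extracted under dim red light from about 25 mg of intestinal segments, liver or eWAT, 100 uL serum, or one whole eye. Analysis was normal-phase silica HPLC with diode-array detection. Data are means ± SD, n=5 (eWAT: 3 females, 2 males); two-way ANOVA.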

[3] = HPLC analysis of zeaxanthin content in fecal matter during dietary intervention; type: in vivo, mice; conditions: 50 mg/kg zeaxanthin supplementation, 28 days
Outline: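 Mice were fed vitamin A-free diets starting at weaning. Feces were collected on days 0, 1, 2, 4, 7, 14, 21 and 28 of the 28-day intervention. Carotenoids were extracted from about 25 mg feces under dim red light (<600 nm). Zeaxanthin was quantified by HPLC.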

[4] = tested on: albino Isx^−/−/Bco2^−/− mice; assay: Optical coherence tomography; type: in vivo; conditions: 250 mg/kg versus 0 mg/kg, 4 weeks
[5] = tested on: albino Isx^−/−/Bco2^−/− mice; assay: Skin colour phenotype of supplemented albino mice; type: in vivo; conditions: 250 mg/kg zeaxanthin, 4 weeks, hypercarotenemia
Outline: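 Albino mice were fed a vitamin A-free diet containing 250 mg/kg zeaxanthin or no zeaxanthin (control) for 4 weeks, starting immediately after weaning. Skin colour of the ears, eyelids and nostrils was inspected and photographed.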

[6] = Food intake and liver weight during zeaxanthin dietary intervention; type: in vivo; conditions: Bco2^−/− and Isx^−/−/Bco2^−/− mice, 0, 50, 250 mg/kg diet
Outline: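 Male and female mice were placed on vitamin A-free diets after weaning at 4 weeks old, for 4 weeks. Zeaxanthin was given as water-soluble beadlets incorporated into the diet. Fresh diet was given weekly, and body weight was recorded then. Food consumption was the leftover food per cage divided by the number of mice in the cage. At study end, mice were anaesthetised and livers dissected and weighed.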

[7] = tested on: albino Isx^−/−/Bco2^−/− mice; assay: Electroretinography; type: in vivo; conditions: 250 mg/kg versus 0 mg/kg, 4 weeks
[8] = Chiral HPLC analysis of zeaxanthin stereoisomers in tissues; type: in vivo; conditions: Isx^−/−/Bco2^−/− mice on 250 mg/kg 3R,3′R-zeaxanthin diet

Compound: CC1=CC(=O)CC(C)(C)C1/C=C/C(C)=C/C=C/C(C)=C/C=C/C=C(C)/C=C/C=C(C)/C=C/C1C(C)=CC(=O)CC1(C)C (centres unmarked) [oxidized zeaxanthin, ε,ε-carotene 3, 3′-dione]
- concentration in the eyes of L/DC and LS groups compared to DC group [1]: increased

Compound: CC1=C(/C=C/C(C)=C/C=C/C(C)=C/C=C/C=C(C)/C=C/C=C(C)/C=C/C2=C(C)C[C@@H](O)CC2(C)C)C(C)(C)C[C@H](O)C1 [zeaxanthin, 3R,3′R-zeaxanthin]
- form of zeaxanthin detectable in liver ([2]; 50 mg zeaxanthin diet, Bco2^−/− and Isx^−/−/Bco2^−/− mice, 4 weeks): only the oxidized form of zeaxanthin became detectable
- total zeaxanthin in eWAT, Isx^−/−/Bco2^−/− versus Bco2^−/− mice ([2]; 50 mg/kg or 250 mg/kg diet, 4 weeks): significantly higher amounts
- concentration of carotenoids in eWAT and eyes compared with kidney and serum ([2]; 50 mg/kg zeaxanthin, Bco2^−/− and Isx^−/−/Bco2^−/− mice): two-fold higher
- amount of zeaxanthin in jejunum relative to other parts of the intestine ([2]; WT mice, 250 mg/kg diet, 4 weeks, major metabolite parent compound): highest amount
- fecal zeaxanthin excretion, Isx^−/−/Bco2^−/− versus Bco2^−/− mice [3]: excreted less zeaxanthin
- OCT: retinal morphology, supplemented versus non-supplemented mice [4]: no differences in the stratification of the retinal layers
- skin phenotype (ears, eyelids, nostrils) [5]: yellow skin color phenotype
- effect on food intake [6]: did not affect food intake
- liver weight between dietary groups ([6]; 4 weeks): no significant difference in liver weight
- ERG responses under photopic and scotopic conditions [7]: normal responses
- total zeaxanthin or its oxidized form in liver between light treatment groups [1]: no light-dependent increase
- ocular levels between different light groups ([1]; DC, L/DC, LS): remained relatively constant

Compound: CC1=C(/C=C/C(C)=C/C=C/C(C)=C/C=C/C=C(C)/C=C/C=C(C)/C=C/C2=C(C)C[C@H](O)CC2(C)C)C(C)(C)C[C@H](O)C1 [3R, 3′S-zeaxanthin]
- presence in the eyes by chiral HPLC [8]: no peak with a retention time of 3R, 3′S-zeaxanthin was detected
